# M5 antag = human M5 muscarinic receptor antagonists, primary screen, CHO cells, Fluo-8 calcium fluorescence. Muscarinic acetylcholine receptor M5 (Homo sapiens), P08912. CHO-hM5 cells, ACh EC80. inhibition, % at 3 µM. actives 0.59% (n = 360,000). AID 624040, 2012;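 active = inhibition above a per-plate cutoff, the mean of that plate's test compounds plus 3 SD, cut at about 27% in these data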;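 note: 0% = acetylcholine EC80 with DMSO and 100% = DMSO without agonist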
# Target sequence (P08912 whole entry, looked up): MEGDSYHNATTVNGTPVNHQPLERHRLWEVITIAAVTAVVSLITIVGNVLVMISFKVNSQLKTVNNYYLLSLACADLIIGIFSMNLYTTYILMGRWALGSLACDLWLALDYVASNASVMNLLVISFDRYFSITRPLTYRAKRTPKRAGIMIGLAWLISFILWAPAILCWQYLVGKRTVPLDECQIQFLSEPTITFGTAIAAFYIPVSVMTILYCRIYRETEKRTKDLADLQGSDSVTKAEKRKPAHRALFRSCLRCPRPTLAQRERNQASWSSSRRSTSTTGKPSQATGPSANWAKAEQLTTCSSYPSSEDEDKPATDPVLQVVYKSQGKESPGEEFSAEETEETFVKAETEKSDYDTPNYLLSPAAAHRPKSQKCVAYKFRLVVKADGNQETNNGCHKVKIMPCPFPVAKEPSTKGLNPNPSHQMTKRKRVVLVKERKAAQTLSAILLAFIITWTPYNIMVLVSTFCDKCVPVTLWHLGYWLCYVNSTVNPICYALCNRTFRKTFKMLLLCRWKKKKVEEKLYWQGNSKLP
# M5 PAM = human M5 muscarinic receptor positive allosteric modulators, primary screen, CHO-K1 cells, Fluo-8 calcium fluorescence; Muscarinic acetylcholine receptor M5 (Homo sapiens), P08912; CHO-K1 hM5, ACh EC20 PAM; 0% = ACh EC20, 100% = ACh EC100; activation, % at 3 µM; actives 0.3% (n = 360,000); AID 624038, 2012;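 active = activation above the run cutoff, the mean activation of all test compounds plus 3 SD, cut at about 18% in these data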
#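 system = human M5 receptor in CHO-K1 cells | reagent = EC20 acetylcholine as agonist stimulus | compound dosing = single-point, 3 µM nominal | incubation = Fluo-8 loading 80 min at 37 °C plus 30 min room temperature | detection = Fluo-8 calcium dye fluorescence, kinetic read | benchmarks = low control EC20 acetylcholine (0%), high control EC100 acetylcholine (100%)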
# CHRM4 agonist = human M4 muscarinic receptor agonists, primary screen, CHO-K1 cells, Fluo-8 calcium fluorescence; Muscarinic acetylcholine receptor M4 (Homo sapiens), P08173; actives 0.14% (n = 360,000); activation, % at 3 µM; AID 624127, 2012; CHO-K1 hM4/Gqi5; vehicle 0%, full acetylcholine response 100%;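 active = activation above the run mean over all test wells plus 3 SD, cut at about 32% in these data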;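 note: peak over basal fluorescence ratio per well then scaled between controls; 0% = DMSO wells and 100% = acetylcholine at EC100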
# M4 antag = human M4 muscarinic receptor antagonists, primary screen, CHO cells, Fluo-8 calcium fluorescence; CHO-hM4 cells, ACh EC80; inhibition, % at 3 µM; actives 0.73% (n = 360,000); AID 624125, 2012;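 active = inhibition above its plate's cutoff, the mean inhibition of sample wells plus 3 SD, cut at about 27% in these data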;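 note: 0% = acetylcholine EC80 with DMSO and 100% = DMSO without agonist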
# M5 ag = human M5 muscarinic receptor agonists, primary screen, CHO-K1 cells, Fluo-8 calcium fluorescence. actives 0.19% (n = 360,000). activation, % at 3 µM. CHO-K1 hM5 cells; 0% DMSO wells, 100% maximal acetylcholine response;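 active = activation above the run's mean over test compounds plus 3 SD, cut at about 23% in these data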;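 note: signal is peak over basal fluorescence ratio across the kinetic read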
# M4 PAM = human M4 muscarinic receptor positive allosteric modulators, primary screen, CHO-K1 cells, Fluo-8 calcium fluorescence | Muscarinic acetylcholine receptor M4 (Homo sapiens), P08173 | actives 0.4% (n = 360,000) | CHO-K1 hM4/Gqi5, ACh EC20; 0% = ACh EC20, 100% = maximal ACh | AID 624126, 2012 | activation, % at 3 µM;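 active = activation above its plate's cutoff, the mean activation of sample wells plus 3 SD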
# Numbers without * were called inactive. Most compounds without a hit are left out; they make up all but 1.8% or so of the library.
SMILES,M5 antag,M5 PAM,CHRM4 agonist,M4 antag,M5 ag,M4 PAM
O=C(O)c1cc(S(=O)(=O)N2CCN(C(=O)c3ccco3)CC2)c(Cl)cc1Cl,0,-1,2,-30,-5,14*
CC(=O)c1ccc(NC(=O)c2ccc(C)c(S(=O)(=O)N3CCOCC3)c2)cc1,3,-10,18,-18,2,-5
O=C(COc1ccccc1Cl)NNC(=O)c1ccc2nc[nH]c2c1,-7,-1,0,13,3,-2
CC(C)C(C(=O)Nc1ccccc1F)N1C(=O)c2ccccc2C1=O (centres undefined),-9,20*,0,1,8,4
COc1ccc(C(=O)Nc2cc(OC)c(Cl)cc2OC)cc1,17,-2,0,0,-6,0
Cc1cc(C)c2c(N)c(C(=O)Nc3ccc(F)cc3)sc2n1,6,-4,7,4,-4,27*
Cc1nc2ccc(NS(=O)(=O)c3ccc(F)c(F)c3)cc2s1,19,-10,12,9,5,-2
NNC(=O)/C(=C\c1ccc(Br)cc1)NC(=O)c1cccs1,4,6,1,8,0,-6
O=C(NCc1ccccc1F)C1CCCN1S(=O)(=O)c1ccc(F)cc1 (centres undefined),8,2,0,3,-5,-5
NCCCCNCCCN,12,-21,3,-1,75*,0
COc1ccc2c(c1)C=C(CN1CCN(C3CCCC3)C(CCO)C1)CO2 (centres undefined),5,-20,1,73*,-16,-20
O=S(=O)(Nc1nc2ccccc2[nH]1)c1ccc2ccccc2c1,39*,-16,2,70*,-7,-33
Cc1cc(C)cc(N(CC(=O)NC2CCCC2)C(=O)CNC(=O)c2cccs2)c1,2,2,3,-28,-2,8
O=C(CCSc1nnc(-c2ccncc2)o1)Nc1ccccc1,-7,3,2,-10,0,6
CCCCC(=O)NC(=S)NNC(=O)c1ccc(Cl)cc1Cl,11,5,3,8,1,-2
C=CCn1c(C)c(C(C)=O)c(N2CCCC2)nc1=S,-1,7,0,72*,-13,-14
CCN(CC)CCNC(=O)c1ccc(NC(=O)C2CCN(c3ncnc4sc(C)c(C)c34)CC2)cc1,2,-4,80*,58*,-7,8
COc1cc(Cl)ccc1NC(=S)N(CCN1CCOCC1)C1CCN(C(C)=O)CC1,0,5,0,61*,-2,-12
O=C(Nc1cccc(Br)c1)C1CCCC1,12,-5,0,-4,-6,14*
Cc1c(C(=O)O)sc2nc(CSc3ncc(C(F)(F)F)cc3Cl)[nH]c(=O)c12,-9,10,1,-3,3,-5
CC(=O)OCCCNc1cc(Sc2ccc(Cl)cc2)c2nonc2c1[N+](=O)[O-],0,12,1,17,0,22*
COc1ccc(C(=O)N2CCN(c3nc(C4CC4)nc4sc(C)c(C)c34)CC2)cc1,1,-1,0,-2,-4,20*
COc1ccc(C(=O)NC(=S)Nc2ccc(N3CCN(C(C)=O)CC3)cc2)cc1[N+](=O)[O-],7,-5,3,8,2,12
CCN(CCCNC(=O)CNC(=O)c1nn(-c2ccc(OC)cc2)c(=O)c2ccccc12)c1cccc(C)c1,29*,-11,11,12,-4,-24
Cc1ccc2nc(-c3ccc(NC(=S)NC(=O)CC(C)C)cc3)sc2c1,-6,-1,0,-1,0,10
SMILES,M5 antag,M5 PAM,CHRM4 agonist,M4 antag,M5 ag,M4 PAM
O=C(O)CSc1nnc2c(n1)[nH]c1ccccc12,34*,-11,1,3,-5,1
COc1ccc(S(=O)(=O)Nc2ccc(S(=O)(=O)NCC3CCCO3)cc2)cc1 (centres undefined),14,-5,3,2,1,-1
Cc1nc(-c2ccc(C(=O)Nc3cc(S(N)(=O)=O)ccc3C)cc2)cs1,0,1,1,30*,-3,-11
C=CCC(CC=C)(NC(=O)c1ccccc1C)c1ccccc1,-6,41*,0,-20,-3,7
Cn1ccnc1C1CCCCN1Cc1nc(-c2ccc3c(c2)OCO3)no1 (centres undefined),15,-26,-1,27*,-21,-25
O=c1cc(CN2CCN(c3ccccc3F)CC2)c2ccccc2o1,12,10,1,-8,2,6
CCCCCCCCN1C(=O)[C@H](CC(=O)NCCC(C)C)C[C@@]2(C(=O)OCC)CCCC=C12,6,-7,-3,-10,-2,8
CCOC(=O)c1[nH]c2ccc(Br)cc2c1NC(=O)CCN1CCCC(C)(C)C1,46*,-20,3,33*,-6,-34
O=C(c1ccc(C#CC2(O)CCCCC2)cc1)N1CCN(Cc2ccccc2)CC1,-4,-4,7,3,-1,-4
O=C(Cc1ccccc1)NN=Cc1ccccc1,4,-1,1,-7,0,9
CC1CCCCN1CC(=O)Nc1ccc(Oc2ccccc2)cc1 (centres undefined),-3,-14,2,57*,-13,-15
CC(Oc1ccc2c(-c3ccccc3)cc(=O)oc2c1)C(=O)N1CCOCC1 (centres undefined),10,-6,2,8,1,-3
CC(C)c1ccc(S(=O)(=O)N2CCN(C(=O)C3CCCCC3)CC2)cc1,7,-6,2,-1,-3,1
COc1ccc(Cl)cc1NC(=O)CSc1sc2c(O)cc(=O)[nH]c2c1C#N,19,15,7,4,-1,23*
CCCCc1c(-c2ccccc2OC)ncn1C1CCCC1,1,-13,13,-1,0,-11
CCN(CC(=O)Nc1ccc(OC)cc1)C(=O)Cc1ccsc1,-5,-1,1,-23,2,22*
COC(=O)[C@H](Cc1ccccc1)NC(=O)NCCc1ccc(F)cc1,30*,-25,1,-2,-6,1

# Source: PubChem
